Experimental data: ChEMBL document CHEMBL1148280, “Design, synthesis, structural studies, biological evaluation, and computational simulations of novel potent AT(1) angiotensin II receptor antagonists based on the 4-phenylquinoline structure” (J Med Chem, 2004)
pIC50: −log10 of the molar value.

Legend:
[1] = species: Oryctolagus cuniculus; assay: Inhibition of angiotensin II induced contraction in rabbit aortic strips after 120 minutes contact with the compound; format: functional; conditions: Aorta, 2 h
How it was run: (§1)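 Rabbit aortic strips under 2 g resting tension, isometric recording, equilibrated 1 h. A cumulative Ang II concentration–response curve was run first, then a 30 min washout. Antagonist or vehicle was added at several concentrations before a submaximal (70–80%) Ang II challenge; contact time differed by line. Percent inhibition was regressed to give IC50 with P = 0.05 fiducial limits.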

[2] = biological target: T1, Type-1 angiotensin II receptor B (Rattus norvegicus, UniProt P29089); assay: Binding affinity for rat angiotensin II receptor, type 1
T1 sequence (P29089 whole entry): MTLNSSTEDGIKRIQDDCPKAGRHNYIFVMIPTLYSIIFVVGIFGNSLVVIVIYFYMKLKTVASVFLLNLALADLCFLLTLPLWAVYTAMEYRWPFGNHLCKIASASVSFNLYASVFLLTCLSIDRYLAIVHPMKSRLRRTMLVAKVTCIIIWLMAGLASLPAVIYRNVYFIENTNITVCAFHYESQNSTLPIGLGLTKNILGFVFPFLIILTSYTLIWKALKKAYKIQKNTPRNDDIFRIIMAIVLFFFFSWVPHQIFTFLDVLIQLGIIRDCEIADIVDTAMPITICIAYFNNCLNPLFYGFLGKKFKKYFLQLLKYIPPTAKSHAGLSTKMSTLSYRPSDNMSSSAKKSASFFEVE

[3] = species: Oryctolagus cuniculus; assay: Inhibition of angiotensin II induced contraction in rabbit aortic strips after 60 minutes contact with the compound; format: functional; conditions: Aorta, 1 h; how it was run: as §1

CCc1nc2c(C)cc(C)nc2n1Cc1ccc(-c2c(-c3nnn[nH]3)cnc3ccccc23)cc1
pIC50 [1]: 8.70 | pIC50 [2]: 8.16 | pIC50 [3]: 8.40

CCCc1nc2c(C)cc(C)nc2n1Cc1ccc(-c2c(C(=O)O)c(Cl)nc3ccccc23)cc1
pIC50 [2]: 8.11

CCCc1nc2c(C)ccnc2n1Cc1ccc(-c2cccnc2-c2nn[nH]n2)cc1
pIC50 [2]: 7.22

CCc1nc2c(C)cc(C)nc2n1Cc1ccc(-c2c(C(=O)O)c3nnnn3c3ccccc23)cc1
pIC50 [2]: 7.28

CCCc1nc2c(C)cc(C)nc2n1Cc1ccc(-c2c(C(=O)O)c(N)nc3ccccc23)cc1
pIC50 [2]: 8.38 | pIC50 [3]: 8.48

CCCNc1nc2ccccc2c(-c2ccc(Cn3c(CC)nc4c(C)cc(C)nc43)cc2)c1C(=O)O
pIC50 [2]: 7.18

CCCCc1nc(Cl)c(CO)n1Cc1ccc(-c2ccccc2-c2nnn[nH]2)cc1 [LOSARTAN]
pIC50 [3]: 8.00

CCCCc1nc2c(C)cc(C)nc2n1Cc1ccc(-c2c(C(=O)O)c(N)nc3ccccc23)cc1
pIC50 [2]: 7.89

CCCc1nc2c(C)cc(C)nc2n1Cc1ccc(-c2c(C(=O)O)c(O)nc3ccccc23)cc1
pIC50 [2]: 6.58

CCCc1nc2c(C)cc(C)nc2n1Cc1ccc(-c2ccccc2-c2nn[nH]n2)cc1
pIC50 [2]: 9.10

CCCc1nc2c(C)cc(C)nc2n1Cc1ccc(-c2c(C(=O)O)c(C)nc3ccccc23)cc1
pIC50 [2]: 8.05 | pIC50 [3]: 7.89

CCc1nc2c(C)cc(C)nc2n1Cc1ccc(-c2c(C(=O)O)c(N(C)C)nc3ccccc23)cc1
pIC50 [2]: 7.54

CCCCc1nc(CCCC)n(Cc2ccc(-c3ncccc3-c3nnn[nH]3)cc2)n1
pIC50 [2]: 7.01

CCCc1nc2c(C)ccnc2n1Cc1ccc(-c2ccccc2-c2nn[nH]n2)cc1
pIC50 [2]: 9.00

CCc1nc2c(C)cc(C)nc2n1Cc1ccc(-c2ncccc2C(=O)O)cc1
pIC50 [2]: 6.09

CCCCc1nc(CCCC)n(Cc2ccc(-c3ccccc3-c3nnn[nH]3)cc2)n1
pIC50 [2]: 8.25

CCc1nc2c(C)cc(C)nc2n1Cc1ccc(-c2c(C(=O)O)c(N)nc3ccccc23)cc1
pIC50 [2]: 7.89

CCc1nc2c(C)cc(C)nc2n1Cc1ccc(-c2ccccc2-c2nnn[nH]2)cc1 [L-158809]
pIC50 [2]: 9.40

CCCc1nc2c(C)ccnc2n1Cc1ccc(-c2ccncc2-c2nnn[nH]2)cc1
pIC50 [2]: 8.40

CCc1nc2c(C)cc(C)nc2n1Cc1ccc(-c2c(C(=O)O)cnc3ccccc23)cc1
pIC50 [2]: 7.77

CCc1nc2c(C)cc(C)nc2n1Cc1ccc(-c2c(C(=O)O)c(=O)n(C)c3ccccc23)cc1
pIC50 [1]: 6.77 | pIC50 [2]: 6.49

CCc1nc2c(C)cc(C)nc2n1Cc1ccc(-c2c(C(=O)O)c(OC)nc3ccccc23)cc1
pIC50 [2]: 7.13

CCCCC(=O)N(Cc1ccc(-c2ccccc2-c2nnn[nH]2)cc1)[C@H](C(=O)O)C(C)C
pIC50 [2]: 8.72

CCCc1nc2c(C)cc(C)nc2n1Cc1ccc(-c2c(-c3nn[nH]n3)cnc3ccccc23)cc1
pIC50 [2]: 7.92

CCCCc1nc(CCCC)n(Cc2ccc(-c3cccnc3-c3nnn[nH]3)cc2)n1
pIC50 [2]: 6.96

CCc1nc2c(C)cc(C)nc2n1Cc1ccc(-c2c(CC(=O)O)c(Cl)nc3ccccc23)cc1
pIC50 [2]: 6.67

CCc1nc2c(C)cc(C)nc2n1Cc1ccc(-c2ncccc2-c2nn[nH]n2)cc1
pIC50 [2]: 7.74

CCCCc1nc2c(C)cc(C)nc2n1Cc1ccc(-c2c(C(=O)O)cnc3ccccc23)cc1
pIC50 [2]: 7.39

CCc1nc2c(C)cc(C)nc2n1Cc1ccc(-c2c(C(=O)O)ccc3ccccc23)cc1
pIC50 [2]: 7.48

CCCCc1nc(CCCC)n(Cc2ccc(-c3cnccc3-c3nnn[nH]3)cc2)n1
pIC50 [2]: 6.82

CCc1nc2c(C)cc(C)nc2n1Cc1ccc(-c2c(CC(=O)O)cnc3ccccc23)cc1
pIC50 [2]: 6.24

CCCN(CCC)c1nc2ccccc2c(-c2ccc(Cn3c(CC)nc4c(C)cc(C)nc43)cc2)c1C(=O)O
pIC50 [2]: 6.31

CCc1nc2c(C)cc(C)nc2n1Cc1ccc(-c2c(C(=O)O)c(NC)nc3ccccc23)cc1
pIC50 [2]: 7.89

CCCc1nc2c(C)cc(C)nc2n1Cc1ccc(-c2c(C(=O)NS(=O)(=O)c3ccc([N+](=O)[O-])cc3)cnc3ccccc23)cc1
pIC50 [2]: 6.97

CCCCc1nc(CCCC)n(Cc2ccc(-c3ccncc3-c3nnn[nH]3)cc2)n1
pIC50 [2]: 6.60
